Where a name gives a salt, the structure may show the parent alone. Read-outs that look alike come from different tables or passages of the source.
Key:
[1] = assay type: in vivo, mice; conditions: for CL/F / Vd/F / AUC(0-t) / MRT last / MRT inf / half-life / Cmax / Tmax / increase of metabolite AUC by propranolol: DLX 12 mg/kg p.o.; for CL/F / Vd/F / AUC(0-inf) / AUC(0-t) / MRT last / MRT inf / half-life / Cmax / Tmax / increase of metabolite AUC by propranolol: plasma; for AUC(0-inf) / AUC(0-t) / MRT last / MRT inf / half-life / Cmax / Tmax: male, mouse, po, 12 mg/kg; for AUC(0-t): AUC0-t; for MRT last: MRT0-t; for MRT inf: MRT0-∞; for increase of metabolite AUC by propranolol: peak area
Method in brief: (§1)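 16 h later they received DLX 12 mg/kg p.o. in 0.5% methyl cellulose. Tail-vein blood (heparin) was taken at 0–24 h (9 points) and spun to plasma. Plasma was methanol-precipitated with IS and run by LC-MS against a DLX standard curve. Parameters came from noncompartmental analysis; ratios were taken between group means.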

[2] = test system: Cyp2d; assay type: in vivo, mice; conditions: male, mouse, plasma, po, 12 mg/kg
Method in brief: as §1

[3] = assay type: in vivo, mice
[4] = Cyp1a2-KO mice, Cyp2d+I (propranolol 30 mg/kg 16 h before)
[5] = Cyp1a2-KO mice, control (vehicle)
[6] = WT mice, Cyp2d+I (propranolol 30 mg/kg 16 h before)
[7] = Cyp1a2-KO, Cyp1a2-KO mice, Cyp2d+I (propranolol 30 mg/kg 16 h before)
[8] = Cyp1a2-KO, Cyp1a2-KO mice, control (vehicle)
[9] = KO + control compared with WT + control, not statistically significant
[10] = KO + inhibitor compared to KO + control
[11] = WT + inhibitor compared to WT + control

CNCC[C@H](Oc1cccc2ccccc12)c1cccs1 [DLX, (3S)-N-methyl-3-(1-naphthyloxy)-3-(2-thienyl)propan-1-amine]
AUC0-t ratio Cyp2d+I/Control ([1]; Cyp1a2-KO mice): 2.29
AUC0-∞ ratio Cyp2d+I/Control ([1]; Cyp1a2-KO mice): 2.26
CL/F ratio Cyp2d+I/Control ([1]; Cyp1a2-KO mice): 0.40
Cmax ratio Cyp2d+I/Control ([1]; Cyp1a2-KO mice): 3.95
MRT0-t ratio Cyp2d+I/Control ([1]; Cyp1a2-KO mice): 0.80
MRT0-∞ ratio Cyp2d+I/Control ([1]; Cyp1a2-KO mice): 0.76
T1/2 ratio Cyp2d+I/Control ([1]; Cyp1a2-KO mice): 0.83
Tmax ratio Cyp2d+I/Control ([1]; Cyp1a2-KO mice): 0.40
Vd/F ratio Cyp2d+I/Control ([1]; Cyp1a2-KO mice): 0.30
CL/F [1, 4]: 2.94 ± 0.34 mg/(hr*μmol/L)/kg
Vd/F [1, 4]: 15.44 ± 1.71 mg/(μmol/L)/kg
CL/F [1, 5]: 7.32 ± 1.60 mg/(hr*μmol/L)/kg
Vd/F [1, 5]: 51.03 ± 18.18 mg/(μmol/L)/kg
increase of AUC0-t by propranolol ([1]; KO + inhibitor vs KO + control): 129%
increase of Cmax by propranolol ([1]; KO + inhibitor vs KO + control): 295%
AUC0-t KO control/WT control ratio ([1]; KO control vs WT control): 0.89
AUC0-∞ KO control/WT control ratio ([1]; KO control vs WT control): 0.89
CL/F KO control/WT control ratio ([1]; KO control vs WT control): 1.18
Cmax KO control/WT control ratio ([1]; KO control vs WT control): 0.56
MRT0-t KO control/WT control ratio ([1]; KO control vs WT control): 1.14
MRT0-∞ KO control/WT control ratio ([1]; KO control vs WT control): 1.16
T1/2 KO control/WT control ratio ([1]; KO control vs WT control): 1.04
Tmax KO control/WT control ratio ([1]; KO control vs WT control): 1.81
Vd/F KO control/WT control ratio ([1]; KO control vs WT control): 1.28
increase of AUC0-t by propranolol ([1]; WT + inhibitor vs WT + control): 304%
increase of Cmax by propranolol ([1]; WT + inhibitor vs WT + control): 177%
AUC0-t ratio Cyp2d+I/Control ([1]; WT mice): 4.04
AUC0-∞ ratio Cyp2d+I/Control ([1]; WT mice): 4.01
CL/F ratio Cyp2d+I/Control ([1]; WT mice): 0.30
Cmax ratio Cyp2d+I/Control ([1]; WT mice): 2.78
MRT0-t ratio Cyp2d+I/Control ([1]; WT mice): 1.10
MRT0-∞ ratio Cyp2d+I/Control ([1]; WT mice): 1.04
T1/2 ratio Cyp2d+I/Control ([1]; WT mice): 0.76
Tmax ratio Cyp2d+I/Control ([1]; WT mice): 0.91
Vd/F ratio Cyp2d+I/Control ([1]; WT mice): 0.26
increase of AUC of DLX by propranolol ([1]; WT mice): 3 folds
CL/F [1, 6]: 1.88 ± 0.60 mg/(hr*μmol/L)/kg
Vd/F [1, 6]: 10.27 ± 5.02 mg/(μmol/L)/kg
CL/F ([1]; WT mice, control (vehicle)): 6.19 ± 0.97 mg/(hr*μmol/L)/kg
Vd/F ([1]; WT mice, control (vehicle)): 39.87 ± 9.28 mg/(μmol/L)/kg
AUC(0-inf) ([1]; Cyp1a2-KO): 1.89 ± 0.39 µM·h
AUC(0-t) [1, 7]: 4.23 ± 0.56 µM·h
AUC(0-t) [1, 8]: 1.85 ± 0.39 µM·h
MRT last [1, 7]: 4.61 ± 0.29 h
MRT last [1, 8]: 5.73 ± 0.22 h
MRT inf [1, 7]: 4.83 ± 0.27 h
MRT inf [1, 8]: 6.39 ± 0.26 h
half-life ([1]; Cyp1a2-KO, T1/2, Cyp1a2-KO mice, Cyp2d+I (propranolol 30 mg/kg 16 h before)): 3.66 ± 0.24 h
half-life ([1]; Cyp1a2-KO, T1/2, Cyp1a2-KO mice, control (vehicle)): 4.43 ± 0.64 h
AUC(0-inf) [1]: 2.12 ± 0.4 µM·h
AUC(0-t) [1, 6]: 8.45 ± 2.46 µM·h
AUC(0-t) ([1]; WT mice, control (vehicle)): 2.09 ± 0.41 µM·h
Cmax [1, 4]: 790 ± 210 nM
Cmax [1, 5]: 200 ± 20 nM
Cmax [1, 6]: 1000 ± 210 nM
Cmax ([1]; WT mice, control (vehicle)): 360 ± 50 nM
MRT last [1, 6]: 5.51 ± 0.16 h
MRT last ([1]; WT mice, control (vehicle)): 5.02 ± 0.18 h
MRT inf [1, 6]: 5.75 ± 0.21 h
MRT inf ([1]; WT mice, control (vehicle)): 5.52 ± 0.34 h
half-life ([1]; T1/2, WT mice, Cyp2d+I (propranolol 30 mg/kg 16 h before)): 3.32 ± 0.52 h
half-life ([1]; T1/2, WT mice, control (vehicle)): 4.28 ± 0.41 h
Tmax [1, 4]: 1 ± 0.35 h
Tmax [1, 5]: 2.5 ± 0.5 h
Tmax [1, 6]: 1.25 ± 0.25 h
Tmax ([1]; WT mice, control (vehicle)): 1.38 ± 0.38 h
AUC(0-inf) ([2]; Cyp1a2-KO): 4.27 ± 0.57 µM·h
AUC(0-inf) [2]: 8.5 ± 2.45 µM·h
decrease of DLX level in liver [3, 9]: 48%
decrease of DLX level in lung [3, 9]: 31%
increase of DLX level in kidney [3, 9]: 62%
increase of DLX levels in brain and testis [3, 9]: around 25%
increase of DLX level in liver [3, 10]: 3 folds
increase of DLX levels in other tissues (than liver) [3, 10]: around 1.5 folds
elevation of DLX level in liver by Cyp2d inhibitor ([3]; KO mice (discussion)): 4.0 folds
increase of DLX level in kidney by Cyp2d inhibitor ([3]; KO mice (discussion)): 3.9 folds
increase of DLX level in kidney [3, 11]: Three-fold
increase of DLX levels in epididymis, testis and brain [3, 11]: 1–2 folds
increase of DLX levels in liver and spleen [3, 11]: around 90%
elevation of DLX level in liver by Cyp2d inhibitor ([3]; WT mice (discussion)): 1.9 folds
increase of DLX level in kidney by Cyp2d inhibitor ([3]; WT mice (discussion)): 2.5 folds

O=S(=O)(O)Oc1cccc2ccccc12 [M28, 1-naphthol sulfate]
increase of metabolite AUC by propranolol ([1]; KO mice): 73%
increase of metabolite AUC by propranolol ([1]; WT mice): 103%
increase of metabolite abundance in kidney by Cyp2d inhibitor ([3]; WT + inhibitor vs WT + control, or KO + inhibitor vs KO + control): over 65%

Reference: article PMC10395004 (European journal of pharmaceutical sciences : official …, 2022)
